Values joined by “and” are separate entries in the source; they are usually repeats but may differ in a detail not shown here. Equal values may be shown once.
Test system: HEK-293T
Assay: Multiplex assay against HEK293T
Format: toxicity, cell-based
Conditions: human
Procedure, shortened: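 At seeding, live cells were stained with Hoechst33342, BioTracker Green Microtubule Cytoskeleton Dye, MitoTracker Red and Annexin V Alexa Fluor 680. After compound addition they were imaged on a CQ1 microscope at 37°C and 5% CO2, and CellPathfinder machine-learning gating sorted them into Hoechst high-intensity objects or normal cells, with normal cells further split into healthy, pyknosed or fragmented nuclei and pyknosed cells into mitotic or apoptotic. Tubulin, mitochondrial-mass and membrane-permeability phenotypes are given as per cents of cells with healthy nuclei.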

[1] = 12 h, 1 µM, compound concentration 1 uM
[2] = 12 h, 10 µM, compound concentration 10 uM
[3] = 24 h, 1 µM, compound concentration 1 uM
[4] = 24 h, 10 µM, compound concentration 10 uM
[5] = 48 h, 1 µM, compound concentration 1 uM
[6] = 48 h, 10 µM, compound concentration 10 uM

## Cc1cc(O)c(-c2ccc([C@@H](C)CN(C)C)cc2)c2c1[nH]c(=O)c1sccc12
[1]
  Population Membrane Permeable-Phenotype (%): 0% and 1% and 7.14%
  Population Mitotic Cells (%): 88.89% [middle of 4 runs]
  Population Normal (%): 72% and 71% and 100%
  Population Tubulin-Different-Phenotype (%): 74% [middle of 4 runs]
  Total Cell Count: 209 and 207 and 208 and 140
[2]
  Population Fragmented Nuclei (%): 6% and 7% and 2.23% and 0.71%
  Population Membrane Permeable-Phenotype (%): 0% and 2.04% and 9.09%
  Population Mitotic Cells (%): 62.79% [middle of 4 runs]
  Population Normal (%): 58% and 71% and 100%
  Population Pyknosed Nuclei (%): 75.89% [middle of 4 runs]
  Population Tubulin-Different-Phenotype (%): 60% and 72% and 75.51% and 63.64%
  Total Cell Count: 268 and 195 and 224 and 141
[3]
  Population Apoptotic (%): 65% and 68% and 44.06% and 39.32%
  Population Fragmented Nuclei (%): 9% and 2.63% and 2.94%
  Population Hoechst High Intensity Objects (%): 21% and 1.72% and 0%
  Population Membrane Permeable-Phenotype (%): 0% and 6.67%
  Population Mitochondria Different-Phenotype (%): 89% [middle of 4 runs]
  Population Mitotic Cells (%): 34% and 31% and 55.94% and 60.68%
  Population Normal (%): 78% and 98.28% and 100%
  Population Tubulin-Different-Phenotype (%): 67% [middle of 4 runs]
  Total Cell Count: 230 and 205 and 232 and 136
[4]
  Population Apoptotic (%): 73% and 85% and 61.29% and 65.71%
  Population Fragmented Nuclei (%): 8% and 7% and 0.96% and 1.33%
  Population Membrane Permeable-Phenotype (%): 1.92% [middle of 4 runs]
  Population Mitochondria Different-Phenotype (%): 92% [middle of 4 runs]
  Population Mitotic Cells (%): 34.29% [middle of 4 runs]
  Population Normal (%): 63% and 74% and 99.52% and 100%
  Population Tubulin-Different-Phenotype (%): 70% and 80% and 96.15% and 62.5%
  Total Cell Count: 290 and 203 and 210 and 150
[5]
  Population Apoptotic (%): 86% and 69% and 73.55% and 70.43%
  Population Hoechst High Intensity Objects (%): 24% [middle of 4 runs]
  Population Membrane Permeable-Phenotype (%): 0%
  Population Mitochondria Different-Phenotype (%): 90% and 96% and 92% and 88.89%
  Population Mitotic Cells (%): 29.57% [middle of 4 runs]
  Population Normal (%): 75% and 74% and 99.03% and 100%
  Population Tubulin-Different-Phenotype (%): 76% and 70% and 42.67% and 77.78%
  Total Cell Count: 249 and 212 and 206 and 135
[6]
  Population Apoptotic (%): 86% and 87% and 92.81% and 91.73%
  Population Fragmented Nuclei (%): 13% [middle of 4 runs]
  Population Membrane Permeable-Phenotype (%): 1% and 0% and 1.56%
  Population Mitochondria Different-Phenotype (%): 92% and 100% and 87.5%
  Population Mitotic Cells (%): 13% and 12% and 7.19% and 8.27%
  Population Normal (%): 59% and 65% and 99.52% and 100%
  Population Tubulin-Different-Phenotype (%): 54% and 73% and 90.62% and 87.5%
  Total Cell Count: 223 [middle of 4 runs]

## CCN1CCN(Cc2ccc(Nc3ncc(F)c(-c4cc(F)c5nc(C)n(C(C)C)c5c4)n3)nc2)CC1.CS(=O)(=O)O
[1]
  Population Fragmented Nuclei (%): 2.72% and 5.37%
  Population Healthy Nuclei (%): 46.26% and 18.79%
  Population Hoechst High Intensity Objects (%): 1.01% and 0%
  Population Membrane Permeable-Phenotype (%): 0.74% and 0%
  Population Mitotic Cells (%): 90.67% and 79.65%
  Population Normal (%): 98.99% and 100%
  Population Pyknosed Nuclei (%): 51.02% and 75.84%
  Population Tubulin-Different-Phenotype (%): 23.53% and 64.29%
  Total Cell Count: 297 and 149
[2]
  Population Fragmented Nuclei (%): 1.2% and 2.36%
  Population Hoechst High Intensity Objects (%): 0.4% and 0%
  Population Membrane Permeable-Phenotype (%): 0%
  Population Mitochondria Different-Phenotype (%): 53.85% and 28.57%
  Population Mitotic Cells (%): 88.21% and 74.36%
  Population Normal (%): 99.6% and 100%
  Population Pyknosed Nuclei (%): 78% and 92.13%
  Population Tubulin-Different-Phenotype (%): 84.62% and 28.57%
  Total Cell Count: 251 and 127
[3]
  Population Fragmented Nuclei (%): 1.38% and 4.83%
  Population Healthy Nuclei (%): 71.43% and 24.14%
  Population Hoechst High Intensity Objects (%): 0.23% and 0%
  Population Membrane Permeable-Phenotype (%): 2.9% and 2.86%
  Population Mitochondria Different-Phenotype (%): 26.13% and 22.86%
  Population Mitotic Cells (%): 82.2% and 83.5%
  Population Normal (%): 99.77% and 100%
  Population Pyknosed Nuclei (%): 27.19% and 71.03%
  Population Tubulin-Different-Phenotype (%): 47.42% and 25.71%
  Total Cell Count: 435 and 145
[4]
  Population Fragmented Nuclei (%): 0.69% and 4.07%
  Population Healthy Nuclei (%): 25.86% and 10.57%
  Population Hoechst High Intensity Objects (%): 0%
  Population Membrane Permeable-Phenotype (%): 0% and 23.08%
  Population Mitochondria Different-Phenotype (%): 52% and 38.46%
  Population Mitotic Cells (%): 64.32% and 55.24%
  Population Normal (%): 100%
  Population Pyknosed Nuclei (%): 73.45% and 85.37%
  Population Tubulin-Different-Phenotype (%): 93.33% and 53.85%
  Total Cell Count: 290 and 123
[5]
  Population Fragmented Nuclei (%): 2.67% and 1.8%
  Population Healthy Nuclei (%): 85.01% and 53.89%
  Population Hoechst High Intensity Objects (%): 0.13% and 0%
  Population Membrane Permeable-Phenotype (%): 9.27% and 2.22%
  Population Mitochondria Different-Phenotype (%): 37.67% and 48.89%
  Population Mitotic Cells (%): 82.47% and 79.73%
  Population Normal (%): 99.87% and 100%
[6]
  Population Fragmented Nuclei (%): 3.24% and 4.8%
  Population Healthy Nuclei (%): 28.78% and 13.6%
  Population Hoechst High Intensity Objects (%): 0% and 0.79%
  Population Membrane Permeable-Phenotype (%): 1.25% and 0%
  Population Mitochondria Different-Phenotype (%): 96.25% and 58.82%
  Population Mitotic Cells (%): 30.16% and 40.2%
  Population Normal (%): 100% and 99.21%
  Population Pyknosed Nuclei (%): 67.99% and 81.6%
  Population Tubulin-Different-Phenotype (%): 85% and 58.82%
  Total Cell Count: 278 and 126

## CCn1c(-c2nc3cc(C(=O)N4CCCC(N)C4)ccc3n2C)cc2ccccc21.Cl (configuration not stated)
[1]
  Population Fragmented Nuclei (%): 9% and 5% and 1.84% and 3.31%
  Population Hoechst High Intensity Objects (%): 7% and 6% and 0%
  Population Membrane Permeable-Phenotype (%): 0%
  Population Mitochondria Different-Phenotype (%): 52% [middle of 4 runs]
  Population Mitotic Cells (%): 87.4% [middle of 4 runs]
  Population Normal (%): 92% and 93% and 100%
  Total Cell Count: 351 [middle of 4 runs]
[2]
  Population Fragmented Nuclei (%): 8% and 6% and 2.45% and 0.66%
  Population Hoechst High Intensity Objects (%): 8% [middle of 4 runs]
  Population Membrane Permeable-Phenotype (%): 0% and 0.78%
  Population Mitotic Cells (%): 46% and 86.32% and 69.7%
  Population Normal (%): 88% and 91% and 99.7% and 100%
  Population Tubulin-Different-Phenotype (%): 66.67% [middle of 4 runs]
  Total Cell Count: 398 [middle of 4 runs]
[3]
  Population Fragmented Nuclei (%): 9% and 1.41% and 1.3%
  Population Healthy Nuclei (%): 79% [middle of 4 runs]
  Population Hoechst High Intensity Objects (%): 6% and 4% and 0.2% and 0%
  Population Membrane Permeable-Phenotype (%): 0% and 1.42% and 4.76%
  Population Mitochondria Different-Phenotype (%): 37% [middle of 4 runs]
  Population Mitotic Cells (%): 64% and 60% and 92.7% and 77.27%
  Population Normal (%): 93% and 95% and 99.8% and 100%
  Population Tubulin-Different-Phenotype (%): 22% and 14% and 16.24% and 11.9%
[4]
  Population Apoptotic (%): 51% and 40% and 33.59% and 49.56%
  Population Hoechst High Intensity Objects (%): 12% and 9% and 0%
  Population Membrane Permeable-Phenotype (%): 1% and 0% and 0.79%
  Population Mitochondria Different-Phenotype (%): 72% [middle of 4 runs]
  Population Mitotic Cells (%): 48% and 59% and 66.41% and 50.44%
  Population Normal (%): 87% and 90% and 100%
  Population Tubulin-Different-Phenotype (%): 64% and 58% and 63.64% and 33.33%
[5]
  Population Fragmented Nuclei (%): 12% [middle of 4 runs]
  Population Healthy Nuclei (%): 79% and 81% and 86.51% and 57.44%
  Population Hoechst High Intensity Objects (%): 5% and 4% and 0%
  Population Membrane Permeable-Phenotype (%): 1% and 0% and 6.55% and 0.89%
  Population Mitochondria Different-Phenotype (%): 28% [middle of 4 runs]
  Population Mitotic Cells (%): 79% and 85% and 95.24% and 75.9%
  Population Normal (%): 94% and 95% and 100%
[6]
  Population Apoptotic (%): 50% and 52% and 28.06% and 40.68%
  Population Healthy Nuclei (%): 73% and 79% and 77.55% and 60.49%
  Population Membrane Permeable-Phenotype (%): 0% and 1.26% and 2.04%
  Population Mitochondria Different-Phenotype (%): 65% and 71% and 79.5% and 83.67%
  Population Mitotic Cells (%): 49% and 47% and 71.94% and 59.32%
  Population Normal (%): 84% and 91% and 99.86% and 97.59%
